From PubChem BioAssay
Sampled rows, rich in hits. Any-hit rate of the full collection: about 2.4%.
DAGLB inhibitor – blocks human DAGLB lipase activity; Q8NCG7; HEK293T DAGLB membrane lysate, EnzChek fluorogenic substrate; inhibition, % at 5.17 µM; 0.059% of 340,000 active; AID 504411; in the data active means inhibition above about 34%;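 further: 0% = enzyme with vehicle and 100% = wells lacking enzyme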
Target sequence (Q8NCG7 whole entry, looked up): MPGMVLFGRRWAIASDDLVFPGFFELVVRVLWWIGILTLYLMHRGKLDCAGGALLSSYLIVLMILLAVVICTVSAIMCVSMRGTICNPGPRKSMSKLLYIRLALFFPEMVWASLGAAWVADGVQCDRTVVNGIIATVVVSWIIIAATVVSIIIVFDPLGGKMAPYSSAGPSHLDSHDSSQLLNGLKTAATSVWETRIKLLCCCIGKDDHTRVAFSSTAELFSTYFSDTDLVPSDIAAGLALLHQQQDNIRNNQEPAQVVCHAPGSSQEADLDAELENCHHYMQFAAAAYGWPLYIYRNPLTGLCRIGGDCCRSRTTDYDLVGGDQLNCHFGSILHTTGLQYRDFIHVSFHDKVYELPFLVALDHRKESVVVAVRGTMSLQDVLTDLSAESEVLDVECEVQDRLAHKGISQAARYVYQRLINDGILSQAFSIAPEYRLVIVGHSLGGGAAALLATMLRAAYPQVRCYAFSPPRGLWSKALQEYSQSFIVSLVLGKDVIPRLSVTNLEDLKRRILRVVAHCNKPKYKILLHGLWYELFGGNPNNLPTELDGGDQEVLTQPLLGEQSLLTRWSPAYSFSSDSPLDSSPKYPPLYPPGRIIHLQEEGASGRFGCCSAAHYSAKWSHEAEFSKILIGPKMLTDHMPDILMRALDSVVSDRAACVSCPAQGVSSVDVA
Myeloid diff 2 – compounds promoting myeloid differentiation | calls only at 10 µM | ER-HoxA9 myeloid progenitors, lysozyme-GFP differentiation, flow cytometry | AID 624256 | 1% of 360,000 active;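 active means normalized GFP-positive differentiation at or above the plate's own cutoff, the solvent-only control mean plus 3 SD; inconclusive means no clear call, values can overlap the other calls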;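 further: cells exposed to compound for four days before flow analysis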
MT1-MMP act inh – MT1-MMP (human) activation inhibition | P50281 | HT1080 RFP-PRO-GFP cells, GFP/RFP ratio fluorescence, overnight; percent of plate control window, DMSO zero | GFP/RFP ratio change, % at 20 µM | 0.061% of 360,000 active | AID 651647;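 active means GFP/RFP ratio change of at least 30% with cell ATP level not reduced by more than half and red fluorescence within 50% of control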
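Assay system: HT1080 cells carrying an RFP-PRO-GFP reporter | Dosing: Single dose of 20 µM compound, 1% DMSO final | Incubation: Cells overnight before dosing, compound overnight, 37 °C, 5% CO2 | Evaluation: GFP/RFP fluorescence ratio | Control set: DMSO and RFP-L50D-GFP cell wells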
CendR NRP1 mod – modulators of CendR peptide binding to human neuropilin-1; O14786; FAM-RPARPAR peptide binding to NRP-1, fluorescence polarization; inhibition, % at 25 µM; 0.85% of 360,000 active; AID 602438;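 active means inhibition or corrected inhibition above about 18%, plus a signal ratio from 0.5 to 1.5, limit read from the data, passing the limit was not always enough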
beta cell repl – MIN6 beta-cell proliferation induction; MIN6 cells proliferation, ATPlite luminescence, 48 h; cells starved in 0.2% serum; 100% = growth in 10% serum; proliferation, % at 10 µM; AID 2380; 0.29% of 330,000 active;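 active means compounds whose signal lies at least 3.5 SD above the mean of all wells on their plate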;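 further: 0% = DMSO-treated cells in low-serum medium and 100% = 10% serum control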
SENP1 FRET inh – SENP1 (human) catalytic domain inhibition; inhibition, % at 10 µM; Q9P0U3; 0.21% of 360,000 active; recombinant SENP1 catalytic domain, CyPet-SUMO1-YPet FRET cleavage;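 active means inhibition at least 30% at 10 µM, raw YFP signal under a set limit, fluorescence ratio 0.5 to 1.5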;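 further: 0% = enzyme with DMSO and 100% = no enzyme wells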
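Material – human SENP1 catalytic domain · Input – SENP1 enzyme, 20 pM final · Compound dosing – single concentration of 10 µM compound, 0.5% DMSO final · Timing – enzyme reaction for 50 min at room temperature, dark · Measured by – FRET fluorescence in CFP and YFP emission channels · Control set – no-enzyme wells low, DMSO-plus-enzyme wells high control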
Numbers without * were called inactive; i = inactive; ? = inconclusive; · = no result shown; + = active, no number.

SMILES	DAGLB inhibitor	Myeloid diff 2	MT1-MMP act inh	CendR NRP1 mod	beta cell repl	SENP1 FRET inh
C(=N\Nc1nc(-c2cccnc2)nc2ccccc12)/c1ccccc1	·	i	-4	-8	-4	-8
O=C(CN(c1cccc(Br)c1)S(=O)(=O)c1ccccc1)N/N=C/c1cc([N+](=O)[O-])ccc1O	·	i	2	50*	-4	-13
CCCCC(C(=O)O)C(C)CC(=O)Nc1ccn(-c2ccccc2)n1 (stereo unspecified)	2	i	3	45*	0	0
C[C@H]1CN([C@@H](C)CO)C(=O)c2cc(NC(=O)C3CCCCC3)ccc2O[C@H]1CN(C)C(=O)Nc1ccc2c(c1)OCO2	-4	i	0	-6	2	1
COC(=O)c1cccc(NC(=S)NCc2ccc(F)cc2)c1	1	i	0	46*	3	1
O=C(Nc1ccc(F)cc1)C1CCN(S(=O)(=O)c2cccs2)CC1	-2	i	0	15	-3	-2
COc1cc(C(N)=O)cc(Br)c1OC	-2	i	-8	25*	0	2
Nc1c(C(=O)Nc2nccs2)sc2nc(-c3cccs3)cc(C(F)(F)F)c12	-26	+	-141	128	-3	26
CN1CCN(C(=O)c2ccc3c(c2)N(Cc2ccc(Cl)cc2)C(=O)c2ccccc2S3=O)CC1 (stereo unspecified)	3	+	3	-24	-1	1
CCOc1ccccc1NC(=O)CCCNC(=O)c1ccc(Cl)cc1	0	i	0	0	8	1
COc1ccc(NS(=O)(=O)c2cc(OCC(N)=O)c(C)cc2Cl)cc1	2	i	2	4	-1	1
CCCCn1c(N)c(N(CC)C(=O)c2cccc(S(=O)(=O)N3CCN(C)CC3)c2)c(=O)[nH]c1=O	4	i	0	1	-2	-1
CCN(CC)S(=O)(=O)c1ccc(C(=O)NC(=S)N(CCC#N)Cc2cccnc2)cc1	0	i	0	-9	5	1
Cc1cccc2nc(C(=O)Nc3cccc(C(=O)NC4CC4)c3)cn12	0	i	3	8	-4	1
Cc1nn(-c2ccccc2)c(N2CCCC2)c1/C=C1\N=C(c2ccccc2)OC1=O	-2	i	-1	76*	-3	6
C[C@H](CO)N1C[C@H](C)[C@@H](CN(C)S(=O)(=O)c2ccc3ccccc3c2)OCc2cnnn2CCCC1=O	-3	+	2	2	·	-3
CCCCC(CCC(=O)NNC(=O)Cc1ccccc1)C(=O)O (stereo unspecified)	-1	i	8	0	-2	1
COc1cccc(NC(=S)NNC(=O)Cn2nc([N+](=O)[O-])cc2C)c1	1	i	4	30*	-4	1
Cc1ccc(N(CC(=O)NC2CCCC2)C(=O)CCC(=O)Nc2nc(C)cs2)cc1	0	i	-2	7	0	1
O=c1cc(-c2cccc(F)c2)[nH]c2ccccc12	-4	?	20	-4	-6	-4
C/C(=N\NS(=O)(=O)c1ccc(C)c([N+](=O)[O-])c1)c1cc2ccccc2o1	2	+	·	-9	-4	-1
CCc1cccc(CC)c1NC(=O)CN(CC(=O)O)CC(=O)O	1	i	3	4	-1	14
CCOC(=O)CNC(=O)N1CCCC(C(=O)c2ccc3c(c2)OCO3)C1 (stereo unspecified)	0	+	1	12	-2	2
O[C@H]1C[C@H](c2ccccc2)N(CC2CCCCC2)C[C@@H]1n1cc(-c2ccc(F)cc2)nn1	-9	i	-3	0	·	-1
CC1CCc2sc3c(c2C1)c1ncnn1c(=O)n3CC(=O)c1ccc(Br)cc1 (stereo unspecified)	0	i	-6	5	-1	4
CCOC(=O)N1CCN(C(=O)c2ccc(CNS(=O)(=O)c3ccc(NC(C)=O)cc3)cc2)CC1	0	i	-4	23*	-3	3
COc1ccc(CN2C[C@H](O)COC[C@@H]3O[C@H](CC(=O)NCc4ccncn4)CC[C@H]32)cc1	·	i	0	14	·	1
Cc1cc(C)n(-c2ccc(C(=O)NC(C)C)cc2)n1	-5	i	11	-1	-2	1
